# Results taken from paper PMC8263925 (The Journal of General Physiology, 2021).
# Substitutions are numbered along the chain they refer to.
# How the values were obtained:
# Hv1 WT = target: T1, Hv1 WT (Homo sapiens, UniProt Q96D96); assay type: cell-based
# T1 sequence (Q96D96 1-273): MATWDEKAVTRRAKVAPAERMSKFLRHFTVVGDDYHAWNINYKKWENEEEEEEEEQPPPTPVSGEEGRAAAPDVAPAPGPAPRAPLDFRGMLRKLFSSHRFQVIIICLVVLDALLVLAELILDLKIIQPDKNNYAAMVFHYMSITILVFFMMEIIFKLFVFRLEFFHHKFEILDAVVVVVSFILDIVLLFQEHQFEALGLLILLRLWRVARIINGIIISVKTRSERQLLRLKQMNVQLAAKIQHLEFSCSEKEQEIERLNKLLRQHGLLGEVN
# Method in brief: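 WT channel in inside-out oocyte patches, symmetric pH 6.0, 22 ± 1°C. Holding −40 mV, depolarization to +120 mV; relative depolarization time td/(tr + td) of 0.1, 0.2, 0.3 or 0.5. 50 µM perfused into bath, then washed out. End-pulse current normalized. Decay fitted double-exponentially (τfast, τslow, weights, c∞); recovery fitted single-exponentially. n = 7, 7, 5, 8 per RDT; SEM.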
# Hv1 D112E = target: T2, Hv1 D112E (Homo sapiens, UniProt Q96D96, D112E); assay: Inside-out patch time course of inhibition, mutant channel; assay type: cell-based; conditions: 50 µM, RDT 0.1
# T2 sequence (Q96D96 1-273 D112E): T1 sequence (Q96D96 1-273) with D112E
# Method in brief: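 Mutant channel expressed in oocytes. Inside-out patches, pH 6.0 both sides, 22 ± 1°C. Holding −40 mV, depolarizations to +120 mV at relative depolarization time 0.1 (2 s/20 s) to follow slow kinetics, with matched WT comparison. 50 µM perfused into bath. Isochronal end-pulse current, leak- and rundown-corrected. Decay fitted with a double-exponential function for fast and slow components.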
# Hv1 F150A = target: T3, Hv1 F150A (Homo sapiens, UniProt Q96D96, F150A); assay: Inside-out patch time course of inhibition, mutant channel; assay type: cell-based; conditions: 0.1 µM, SEM, n = 5
# T3 sequence (Q96D96 1-273 F150A): T1 sequence (Q96D96 1-273) with F150A
# Hv1 S181A = assay: Inside-out patch time course of inhibition, mutant channel; assay type: cell-based, human; conditions: 50 µM
# Method in brief: (§1)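 Xenopus oocytes injected with mutant-channel mRNA 1–3 d earlier, kept at 18°C in ND96. Inside-out patches at 22 ± 1°C in symmetric Mes/TEA solutions, pH 6.0. Held at −40 mV and pulsed to +120 mV at relative depolarization time 0.2 (3 s/15 s). 50 µM perfused into bath. End-pulse current leak- and rundown-corrected. Decay fitted double-exponentially (τfast, τslow, cfast, cslow); washout recovery single-exponentially (τoff).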
# Hv1 E171Q = target: T4, Hv1 E171Q (Homo sapiens, UniProt Q96D96, E171Q); assay: as above; assay type: cell-based; conditions: 50 µM
# T4 sequence (Q96D96 1-273 E171Q): T1 sequence (Q96D96 1-273) with E171Q
# Method in brief: as §1
# Hv1 D174E = target: T5, Hv1 D174E (Homo sapiens, UniProt Q96D96, D174E); assay: as above; assay type: cell-based
# T5 sequence (Q96D96 1-273 D174E): T1 sequence (Q96D96 1-273) with D174E
# Method in brief: as §1
# Hv1 D185A = target: T6, Hv1 D185A (Homo sapiens, UniProt Q96D96, D185A); assay: as above; assay type: cell-based; conditions: 50 µM
# T6 sequence (Q96D96 1-273 D185A): T1 sequence (Q96D96 1-273) with D185A
# Method in brief: as §1
# Hv1 W207Y = target: T7, Hv1 W207Y (Homo sapiens, UniProt Q96D96, W207Y); assay: as above; assay type: cell-based; conditions: 50 µM
# T7 sequence (Q96D96 1-273 W207Y): T1 sequence (Q96D96 1-273) with W207Y
# Method in brief: as §1
# [1] = 50 μM, double-exponential fit, RDT 0.1-0.5
smiles,measurement,setting,value
"Cc1[nH]c(N)nc1CCC(=O)c1cc(F)cc(F)c1 [HIF, 3-(2-amino-5-methyl-1H-imidazol-4-yl)-1-(3,5-difluorophenyl)propan-1-one]","relative contribution of the slow component, cslow / (cfast + cslow)","Hv1 WT; 50 μM, RDT = 0.2",0.51
same,"τfast, time constant of fast component of inhibition",Hv1 WT; [1],< 5 s
same,"τslow, time constant of slow component of inhibition",Hv1 WT; [1],> 40 s
same,"τslow, RDTon = 0.1/τslow, RDTon = 0.5","Hv1 WT; 50 μM, experimental",1.15 ± 0.20
same,"τoff, recovery from inhibition","Hv1 WT; after 50 µM, RDT = 0.2",94 ± 7 s
same,"τoff, time constant of recovery from inhibition","Hv1 WT; after 50 μM, single-exponential fit, RDT 0.1-0.5",≥ 80 s
same,fast component of the inhibition process,Hv1 D112E,eliminated
same,slow component of the inhibition process,Hv1 D112E,unaffected
same,ratio between the peak current and the current at the end of the depolarization step in the presence of the inhibitor,Hv1 F150A,2.5 ± 0.5
same,higher inhibition vs WT,Hv1 S181A,7%
same,reduction in τslow vs WT,Hv1 S181A,26%
same,reduction of the extent of inhibition vs WT,Hv1 E171Q,46%
same,τslow,Hv1 E171Q; too slow to be accurately quantified,> 200 s
same,reduction of the extent of inhibition vs WT,Hv1 D174E; 50 µM,35%
same,τslow,"Hv1 D174E; 50 µM, too slow to be accurately quantified",> 200 s
same,"τoff, recovery from inhibition","Hv1 D174E; after 50 µM, RDT = 0.2",37 ± 6 s
same,effect of mutation on extent or time course of inhibition,Hv1 D185A,did not appreciably affect
same,reduction of the extent of inhibition vs WT,Hv1 W207Y,38%
same,τslow,Hv1 W207Y,> 200 s
